The source of these data is ChEMBL document CHEMBL3407418, “Fragment-based drug discovery of 2-thiazolidinones as BRD4 inhibitors: 2. Structure-based optimization” (J Med Chem, 2015).

The target in data set [1] is Bromodomain-containing protein 4 (Homo sapiens, UniProt O60885). The data set is described as follows: Inhibition of BRD4(1) (unknown origin) incubated for 4 hrs by (+)-JQ1 fluorescent ligand based fluorescence anisotrophy.
For a further data set, the system named is HT-29. In words: Growth inhibition of human HT-29 cells after 72 hrs by SRB assay. Conditions: HT-29, 72 h; call rule not given here. It is filed as functional, cell-based. A digest of the protocol: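 HT-29 cells are grown in McCoy's 5A with 10% FBS at 37 °C, 5% CO2. DMSO stocks (0.01 mol/L) are diluted in normal saline just before use. Cells are treated in triplicate with gradient concentrations for 72 h at 37 °C.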

Data set [2] can be described thus: Stability in human liver microsomes assessed as clearance at 1 uM pre-incubated for 5 mins followed by NADPH addition and measured after 5 to 30 mins post NADPH addition by LC/MS/MS method. It is filed as ADME. The settings on record: read-out: CLH. A digest of the protocol:
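Human liver microsomes (0.5 mg/mL) preincubated with 1 µM compound for 5 min at 37 °C in 0.1 M phosphate pH 7.4 with 1 mmol EDTA and 5 mmol MgCl2. Started with 1 mmol NADPH; sampled at 0, 5, 10 and 30 min. Quenched with equal volume of cold acetonitrile, vortexed, and centrifuged at 10,000 × g.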

Data set [3] has as its target T1, CYP3A4 (Homo sapiens, UniProt P08684). In words: Inhibition of CYP3A4 in human liver microsomes at 10 uM using midazolam substrate preincubated for 5 mins before NADPH addition and measured after 20 mins post NADPH addition. It is filed as ADME. The settings on record: probe midazolam. In outline:
(§1)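 Human liver microsomes 0.2 mg/mL, 1 mmol NADPH, 100 mmol phosphate pH 7.4, probe cocktail (10 μM midazolam, 100 μM testosterone, 10 μM dextromethorphan, 20 μM diclofenac, 100 μM phenacetin, 100 μM mephenytoin), test compound 10 μM or PBS; organic solvent <1%. 5 min preincubation at 37 °C, NADPH-generating system start, 20 min reaction; inhibition from metabolite formation relative to PBS.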
A general note: Microsomes from liver hold many membrane-bound enzymes, among them those of drug oxidation.

Data set [4] addresses T1, CYP3A4. In words: Inhibition of CYP3A4 in human liver microsomes at 10 uM preincubated for 5 mins before NADPH addition and measured after 20 mins post NADPH addition. It is filed as ADME.
A further data set has as its target CYP2D6 (Homo sapiens, UniProt P10635). The data set is described as follows: Inhibition of CYP2D6 in human liver microsomes at 10 uM using dextromethorphan substrate preincubated for 5 mins before NADPH addition and measured after 20 mins post NADPH addition. It is filed as ADME. The settings on record: liver microsomes, probe dextromethorphan. A digest of the protocol:
as §1

Another data set addresses CYP2C9 (Homo sapiens, UniProt P11712). In words: (§2) Inhibition of CYP2C9 in human liver microsomes at 10 uM using diclofenac substrate preincubated for 5 mins before NADPH addition and measured after 20 mins post NADPH addition. It is filed as ADME. Conditions: liver microsomes, probe diclofenac. A digest of the protocol:
as §1

The target of another data set is T2, CYP1A2 (Homo sapiens, UniProt P05177).
T2 sequence (P05177 whole entry): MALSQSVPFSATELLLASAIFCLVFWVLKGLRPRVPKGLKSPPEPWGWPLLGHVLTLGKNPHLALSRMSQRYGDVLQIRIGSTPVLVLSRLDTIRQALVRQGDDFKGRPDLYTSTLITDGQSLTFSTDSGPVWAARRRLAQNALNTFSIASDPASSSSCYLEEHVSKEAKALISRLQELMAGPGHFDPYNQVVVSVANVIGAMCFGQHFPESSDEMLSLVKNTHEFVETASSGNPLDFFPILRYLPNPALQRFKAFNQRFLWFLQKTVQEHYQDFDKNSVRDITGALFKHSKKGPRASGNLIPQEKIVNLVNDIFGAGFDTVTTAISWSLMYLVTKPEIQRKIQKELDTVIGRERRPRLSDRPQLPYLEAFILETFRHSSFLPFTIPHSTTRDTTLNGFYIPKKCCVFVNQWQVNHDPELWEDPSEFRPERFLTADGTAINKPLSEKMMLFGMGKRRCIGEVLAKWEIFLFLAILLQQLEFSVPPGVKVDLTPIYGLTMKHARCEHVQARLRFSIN
In words: Inhibition of CYP1A2 in human liver microsomes at 10 uM using phenacetin substrate preincubated for 5 mins before NADPH addition and measured after 20 mins post NADPH addition. Conditions: probe phenacetin. It is filed as ADME. In outline:
as §1

The target in the next data set is CYP2C19 (Homo sapiens, UniProt P33261). In words: Inhibition of CYP2C19 in human liver microsomes at 10 uM using mephenytoin substrate preincubated for 5 mins before NADPH addition and measured after 20 mins post NADPH addition. Conditions: probe mephenytoin. It is filed as ADME. A digest of the protocol: as §1
The target of another data set is Cytochrome P450 3A4 (Homo sapiens, UniProt P08684). The data set is described as follows: Time dependent inhibition of CYP3A4 in human liver microsomes at 10 uM using midazolam substrate preincubated for 5 mins before NADPH addition and measured after 20 mins post NADPH addition. It is filed as ADME.
Another data set concerns the target Cytochrome P450 2D6 (Homo sapiens, UniProt P10635). The data set is described as follows: Time dependent inhibition of CYP2D6 in human liver microsomes at 10 uM using dextromethorphan substrate preincubated for 5 mins before NADPH addition and measured after 20 mins post NADPH addition. It is filed as ADME.
The target in data set [5] is T3, Cytochrome P450 2C9 (Homo sapiens, UniProt P11712). The data set is described as follows: Time dependent inhibition of CYP2C9 in human liver microsomes at 10 uM using diclofenac substrate preincubated for 5 mins before NADPH addition and measured after 20 mins post NADPH addition. It is filed as ADME.
In another data set the target is T4, Cytochrome P450 1A2 (Homo sapiens, UniProt P05177).
T4 sequence (P05177 whole entry): T2 sequence (P05177 whole entry)
In words: Time dependent inhibition of CYP1A2 in human liver microsomes at 10 uM using phenacetin substrate preincubated for 5 mins before NADPH addition and measured after 20 mins post NADPH addition. It is filed as ADME.

The target of a further data set is Cytochrome P450 2C19 (Homo sapiens, UniProt P33261). In words: Time dependent inhibition of CYP2C19 in human liver microsomes at 10 uM using mephenytoin substrate preincubated for 5 mins before NADPH addition and measured after 20 mins post NADPH addition. It is filed as ADME.
Data set [6] in a line: Growth inhibition of human MM1S cells after 72 hrs by CellTiter-Glo luminescent cell viability assay. Conditions: MM1.S.
For the next data set, the system named is MV4-11. The data set is described as follows: Growth inhibition of human MV4-11 cells after 72 hrs by CellTiter-Glo luminescent cell viability assay. Conditions: MV4-11, 72 h.
Data set [7] deals with T5, ATPase family AAA domain-containing protein 2 (Homo sapiens) (UniProt Q6PL18).
T5 sequence (whole entry): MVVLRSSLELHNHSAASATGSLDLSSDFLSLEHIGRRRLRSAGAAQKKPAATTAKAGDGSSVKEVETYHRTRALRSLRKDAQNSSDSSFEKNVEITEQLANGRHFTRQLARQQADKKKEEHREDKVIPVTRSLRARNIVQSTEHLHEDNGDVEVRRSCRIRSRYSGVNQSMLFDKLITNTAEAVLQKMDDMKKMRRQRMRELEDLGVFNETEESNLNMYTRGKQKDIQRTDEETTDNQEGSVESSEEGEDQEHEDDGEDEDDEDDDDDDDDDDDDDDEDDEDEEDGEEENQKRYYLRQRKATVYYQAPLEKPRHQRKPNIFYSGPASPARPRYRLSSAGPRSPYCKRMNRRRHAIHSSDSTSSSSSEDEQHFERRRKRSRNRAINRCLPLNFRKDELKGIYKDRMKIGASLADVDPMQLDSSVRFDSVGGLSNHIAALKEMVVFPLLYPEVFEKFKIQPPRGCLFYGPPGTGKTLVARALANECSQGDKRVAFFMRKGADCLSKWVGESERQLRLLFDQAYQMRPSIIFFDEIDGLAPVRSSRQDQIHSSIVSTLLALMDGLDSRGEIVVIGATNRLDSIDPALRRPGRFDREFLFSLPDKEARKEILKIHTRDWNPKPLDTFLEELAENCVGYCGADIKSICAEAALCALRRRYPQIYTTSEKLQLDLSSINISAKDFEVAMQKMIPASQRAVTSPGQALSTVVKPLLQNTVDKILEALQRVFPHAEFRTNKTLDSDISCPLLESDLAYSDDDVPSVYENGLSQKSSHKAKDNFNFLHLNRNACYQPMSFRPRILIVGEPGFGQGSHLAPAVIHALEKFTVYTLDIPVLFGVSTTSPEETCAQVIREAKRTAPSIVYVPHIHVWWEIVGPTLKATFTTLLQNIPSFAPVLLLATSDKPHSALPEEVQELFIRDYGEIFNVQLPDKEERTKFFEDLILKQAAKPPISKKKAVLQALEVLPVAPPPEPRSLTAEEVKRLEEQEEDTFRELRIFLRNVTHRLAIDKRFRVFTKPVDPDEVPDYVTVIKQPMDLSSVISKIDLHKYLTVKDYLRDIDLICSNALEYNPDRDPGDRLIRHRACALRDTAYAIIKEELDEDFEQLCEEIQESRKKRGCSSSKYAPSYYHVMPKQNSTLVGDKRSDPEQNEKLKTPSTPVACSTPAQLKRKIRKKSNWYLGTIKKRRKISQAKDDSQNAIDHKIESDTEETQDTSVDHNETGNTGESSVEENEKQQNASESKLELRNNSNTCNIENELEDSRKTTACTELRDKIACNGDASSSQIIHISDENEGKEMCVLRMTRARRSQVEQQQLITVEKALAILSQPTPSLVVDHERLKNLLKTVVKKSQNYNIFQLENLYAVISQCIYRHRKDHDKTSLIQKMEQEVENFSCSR
The data set is described as follows: Binding affinity to ATAD2 (unknown origin) assessed as increase in protein melting temperature at 50 umol by real-time PCR system based thermal shift assay. A digest of the protocol:
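Bromodomain proteins in 10 mmol HEPES pH 7.5, 500 mmol NaCl at 75 μg/mL final; compound at 50 µmol final; SYPRO Orange probe at 1:1000. Four replicates per protein mixture. Melt curve read on a real-time PCR instrument, heating 25 °C to 99 °C at 1 °C/min under continuous fluorescence reading; binding taken as the rise in protein melting temperature.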

Data set [8] deals with T3, Cytochrome P450 2C9. The data set is described as §2. It is filed as ADME. Conditions: microsomes, 20 min, 10 µM. A digest of the protocol: as §1

pIC50: −log10 of the molar value.

Cytochrome P450 2C19, sequence (P33261 whole entry): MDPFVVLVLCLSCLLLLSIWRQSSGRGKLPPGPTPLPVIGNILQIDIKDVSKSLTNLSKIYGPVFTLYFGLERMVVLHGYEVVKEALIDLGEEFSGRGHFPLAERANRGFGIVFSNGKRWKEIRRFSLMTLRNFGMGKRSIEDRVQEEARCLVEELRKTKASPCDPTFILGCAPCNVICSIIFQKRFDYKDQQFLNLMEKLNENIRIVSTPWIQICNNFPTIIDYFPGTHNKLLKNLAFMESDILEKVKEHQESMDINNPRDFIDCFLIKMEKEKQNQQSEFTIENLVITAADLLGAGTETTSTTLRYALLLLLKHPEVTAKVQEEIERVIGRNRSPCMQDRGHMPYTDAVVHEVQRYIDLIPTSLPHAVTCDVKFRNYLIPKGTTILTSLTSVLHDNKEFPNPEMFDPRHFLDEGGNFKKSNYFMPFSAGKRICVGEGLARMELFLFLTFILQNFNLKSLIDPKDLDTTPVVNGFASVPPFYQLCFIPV
CYP2C19, sequence (P33261 whole entry): as above
T3 sequence (P11712 whole entry): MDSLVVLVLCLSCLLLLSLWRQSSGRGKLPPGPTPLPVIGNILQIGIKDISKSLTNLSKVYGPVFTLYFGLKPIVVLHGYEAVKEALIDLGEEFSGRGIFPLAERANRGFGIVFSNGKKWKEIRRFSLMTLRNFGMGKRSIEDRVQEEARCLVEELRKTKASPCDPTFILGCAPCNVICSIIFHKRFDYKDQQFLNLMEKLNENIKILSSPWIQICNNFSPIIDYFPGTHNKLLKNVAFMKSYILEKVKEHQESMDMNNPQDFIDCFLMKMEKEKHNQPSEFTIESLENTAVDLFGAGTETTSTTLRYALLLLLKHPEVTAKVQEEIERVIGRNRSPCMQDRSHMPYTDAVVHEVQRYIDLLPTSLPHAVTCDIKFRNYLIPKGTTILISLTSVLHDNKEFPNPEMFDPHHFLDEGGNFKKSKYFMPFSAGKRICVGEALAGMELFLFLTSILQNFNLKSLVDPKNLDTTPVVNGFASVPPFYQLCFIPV
CYP2C9, sequence (P11712 whole entry): as above
CYP2D6, sequence (P10635 whole entry): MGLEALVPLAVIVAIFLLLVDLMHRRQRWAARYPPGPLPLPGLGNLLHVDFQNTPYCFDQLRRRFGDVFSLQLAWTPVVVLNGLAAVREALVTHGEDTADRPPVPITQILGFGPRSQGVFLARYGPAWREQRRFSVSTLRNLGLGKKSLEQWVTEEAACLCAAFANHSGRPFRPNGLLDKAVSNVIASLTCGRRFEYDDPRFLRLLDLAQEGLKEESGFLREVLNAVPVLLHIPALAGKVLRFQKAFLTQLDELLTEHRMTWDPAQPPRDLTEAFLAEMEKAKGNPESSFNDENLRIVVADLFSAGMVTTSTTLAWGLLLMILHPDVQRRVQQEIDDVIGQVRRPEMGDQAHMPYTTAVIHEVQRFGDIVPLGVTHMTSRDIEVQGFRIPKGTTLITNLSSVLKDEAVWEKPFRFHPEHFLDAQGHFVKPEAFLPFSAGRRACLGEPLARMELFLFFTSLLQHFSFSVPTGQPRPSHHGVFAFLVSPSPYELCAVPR
Cytochrome P450 2D6, sequence (P10635 whole entry): as above
Cytochrome P450 3A4, sequence (P08684 whole entry): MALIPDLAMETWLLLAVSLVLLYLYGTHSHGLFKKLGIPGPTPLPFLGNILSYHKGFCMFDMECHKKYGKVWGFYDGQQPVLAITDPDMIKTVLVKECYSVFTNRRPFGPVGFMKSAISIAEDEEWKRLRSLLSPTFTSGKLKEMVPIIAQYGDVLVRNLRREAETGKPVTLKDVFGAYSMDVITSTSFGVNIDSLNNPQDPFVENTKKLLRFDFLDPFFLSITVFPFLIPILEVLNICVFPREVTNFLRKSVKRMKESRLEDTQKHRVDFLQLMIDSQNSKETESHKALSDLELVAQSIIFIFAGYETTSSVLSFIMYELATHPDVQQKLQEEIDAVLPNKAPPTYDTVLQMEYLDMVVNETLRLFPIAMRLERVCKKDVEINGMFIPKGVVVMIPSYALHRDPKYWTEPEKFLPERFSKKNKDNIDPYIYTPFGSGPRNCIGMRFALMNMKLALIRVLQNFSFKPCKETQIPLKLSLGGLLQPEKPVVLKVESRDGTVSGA
T1 sequence (P08684 whole entry): as above

As for `O=C(Nc1cc(-c2csc(=O)[nH]2)cc(S(=O)(=O)NC2CCCC2)c1)c1cccs1`, the pIC50 in [1] is 6.96; in the data set with HT-29, 4.60; in [6], 5.48; with MV4-11, 6.57. Moreover, in data set [2], the microsomal CLint at 1 µM turned out to be 64 µL/min/mg. Besides, the inhibition at 20 min, 10 µM turned out to be 17% against CYP3A4 [3]; 34% against CYP3A4 [4]; 44% on CYP2D6; 57% against CYP2C9; 45% against CYP1A2; 46% against CYP2C19. Further, the TDI result at Cytochrome P450 3A4, at Cytochrome P450 2D6, on Cytochrome P450 2C9 [5], on Cytochrome P450 1A2 and at Cytochrome P450 2C19 was “Not Active” in each case.
Consider `COc1cc2c(cc1-c1c(C)noc1C)ncc1[nH]c(=O)n([C@H](C)c3ccccn3)c12`, for which the pIC50 is 6.02 with HT-29, 6.52 in data set [6] and 6.92 in the data set on MV4-11. For the same compound, the inhibition at 20 min, 10 µM at CYP3A4 [3] came to 21%; against CYP3A4 [4] it was 22%; against CYP2D6, 18%; against CYP2C9, 33%; on CYP1A2, 18%; on CYP2C19 it was 19%. Further, the TDI result on Cytochrome P450 3A4, at Cytochrome P450 2D6, at Cytochrome P450 2C9 [5], on Cytochrome P450 1A2 and on Cytochrome P450 2C19 was “Not Active” each time.
As to `Cc1sc2c(c1C)C(c1ccc(Cl)cc1)=N[C@@H](CC(=O)OC(C)(C)C)c1nnc(C)n1-2`, the pIC50 is 6.98 with HT-29, 6.96 in data set [6] and 7.64 in the data set with MV4-11. Moreover, the thermal shift (ΔTm) in data set [7] amounted to 1.04 °C. Further, the microsomal CLint at 1 µM in data set [2] turned out to be 78 µL/min/mg. The inhibition at 20 min, 10 µM on CYP3A4 [3] worked out at 30%; against CYP3A4 [4], 28%; on CYP2D6, 2%; against CYP2C9, 18%; at CYP1A2 it was 2%; on CYP2C19, 18%. The TDI result at Cytochrome P450 2C9 [5] and at Cytochrome P450 2C19 was “Active” in each case.
As for `CNc1cc(-c2csc(=O)[nH]2)cc(S(=O)(=O)NC2CCCC2)c1C`, the pIC50 in data set [1] is 6.60; in the data set with HT-29, 6.07; in data set [6], 6.30; with MV4-11, 6.70. For the same compound, the microsomal CLint at 1 µM in [2] came out at 174 µL/min/mg. In addition, the inhibition at 20 min, 10 µM was 41% against CYP3A4 [3]; 47% against CYP3A4 [4]; 36% at CYP2D6; 37% against CYP1A2; 17% on CYP2C19. Also, the “inhibition (INH)” value on Cytochrome P450 2C9 [8] was “Not Active”. The TDI result on Cytochrome P450 3A4, at Cytochrome P450 2D6, on Cytochrome P450 2C9 [5], at Cytochrome P450 1A2 and on Cytochrome P450 2C19 was “Not Active” in each case.

In general, pIC50 refers to the negative decadic logarithm of the IC50, by convention in mol/L. What is called inhibition is the share of the control response that was lost under treatment. Read a low inhibition as a weak effect. As usually defined, the ΔTm is the change in melting temperature against a reference sample.
